Data on eight molecules can be found in paper PMC4256430 (Journal of immunology (Baltimore, Md. : 1950), 2010).

In assay [1] the test system is ERK phosphorylation in peritoneal Mϕs (WT and Fpr2^−/−). The assay is described as follows: ERK phosphorylation in Mϕs. In kind it is cell-based, mouse. The settings on record: concentration range, 10 min at 37°C, n = 3; for ERK phosphorylation, Fpr2^−/− Mϕs: Fpr2^−/− Mϕs compared with WT. A digest of the protocol:
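Peritoneal macrophages from WT littermates and Fpr2−/− mice were equilibrated 30 min in Glutamax DMEM with penicillin/streptomycin, then exposed to ligand concentration ranges for 10 min at 37°C. Lysates underwent SDS-PAGE and PVDF transfer. Blots were probed overnight for phospho-p44/42 and total p44/42 (each 1:1000), with HRP anti-rabbit and ECL detection. Read-out was the phospho-/total ERK ratio, from three distinct cultures (Mann-Whitney U).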

For the next assay, the system named is FPR2/ALX. The settings on record: ref [32]; cited from earlier work.
For assay [2], the system named is IL-1β–induced Gr1^+ cell recruitment, WT and Fpr2^−/− mice. The assay is described as follows: IL-1β–induced air pouch, Gr1^+ cell. To be noted: 4 h; for inhibition of IL-1β-promoted Gr1^+ cell recruitment, WT: Ac2–26 dose-dependent, LXA4 and Cpd43 at anti-inflammatory doses, n = 6, p < 0.01. In kind it is in vivo, mouse.
For assay [3], the system named is Fpr2. To be noted: cited from earlier work.
The next assay relates to all FPRs. The settings on record: in vitro experimental settings; ref [33]; cited from earlier work.
Assay [4] has as its system Fpr2. It is filed as binding, mouse. The settings on record: WT Mϕs; [125I]-labeled W-peptide. In short, it runs like this:
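Primary peritoneal macrophages (10 × 10^6 cells/ml in PBS with Ca2+/Mg2+) were incubated with [125I]W-peptide tracer for 1 h on ice. Excess unlabeled W-peptide defined nonspecific binding; specific binding was calculated as total minus nonspecific. Cells were collected on GF/C filters by vacuum filtration and washed three times with ice-cold 10 mM Tris-HCl. Bound counts were read on a γ-counter. The experiment was repeated three times.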

Another assay relates to Mϕs (WT and Fpr2^−/−). The assay is described as follows: Mϕ chemotaxis. It is filed as cell-based, mouse. The settings on record: 120 min, 37°C, 5-μm pores; for Mϕ chemotaxis, Fpr2^−/− compared with WT: Fpr2^−/− Mϕs, for fMLP at concentrations >1 μM. In short, it runs like this: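 Macrophages were either bone-marrow-derived (5 d in 20% FCS/30% L929-conditioned DMEM) or peritoneal cells elicited by Biogel (harvested 4 d after i.p. 2% P-100). Cells were suspended at 4 × 10^6/ml in RPMI 1640 with 0.1% BSA. 10^5 cells were placed above 5-μm polycarbonate filters, with stimuli below, for 120 min at 37°C/5% CO2. Migrated cells were quantified by 4 h alamarBlue fluorescence (ex 530–560, em 590 nm) against a macrophage standard curve. Three experiments, each in quadruplicate.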

For a further assay, the system named is fpr1^−/− mice. The settings on record: ref [42]; cited from earlier work.
For assay [5], the system named is zymosan-elicited Gr1^+ cell influx, WT and Fpr2^−/− mice. The assay is described as follows: Zymosan-induced peritonitis, Gr1^+ cell recruitment. It is filed as in vivo, mouse. The settings on record: 1 mg i.v. −10 min, zymosan 1 mg i.p., 4 h, n = 6, NS, mean ± SEM. In short, it runs like this: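 Peritonitis was induced in WT and Fpr2−/− mice with zymosan A, 1 mg i.p. in 0.5 ml PBS. Test protein (1 mg) was given i.v. 10 min before zymosan. Cavities were lavaged at 4 h with PBS containing 25 U/ml heparin and 0.3 mM EDTA. Gr1+ cell influx was quantified by Turk's differential counts and flow cytometry, with percentage of events multiplied by total count per cavity.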

Entries after “also recorded” stand apart in the source; their conditions may differ. Read-outs that look alike come from different tables or passages of the source. No end group written: not given here.

Consider `CC(C)c1c(NC(=O)Nc2ccc(Cl)cc2)c(=O)n(-c2ccccc2)n1C` [Cpd43], for which, in assay [1], the “ERK phosphorylation, WT Mϕs” value is “concentration-dependent rapid phosphorylation of ERK”. In the assay on FPR2/ALX, the FPR2/ALX agonism entry is “selective nonpeptidic FPR2/ALX agonist”. For the same molecule, the “effect on IL-1β-promoted cell recruitment, Fpr2^−/−” value (“effect” for short) in assay [2] (Fpr2^−/− mice, i.v., air pouch) is listed as “ineffective”. Moreover, in assay [2] (WT mice, i.v., air pouch), the “inhibition of IL-1β-promoted Gr1^+ cell recruitment, WT” value is 50–75%.

Regarding `CCCCC[C@H](O)/C=C/C=C\C=C\C=C\[C@@H](O)[C@@H](O)CCCC(=O)O` [LXA4, lipoxin A4], the “activation of Fpr2” value with Fpr2 [3] (ref [23]) is listed as “known to be activated”. The “effect” value in [2] (Fpr2^−/− mice, i.v., air pouch) is “ineffective”. In addition, in assay [2] (WT mice, i.v., air pouch), the “inhibition of IL-1β-promoted Gr1^+ cell recruitment, WT” value is listed as 50–75%.

As to Ac-AMVSEFLKQAWIENEEQEYVVQTVK [Ac2–26], in the assay on all FPRs, the “activation of FPRs” value is “known to activate all FPRs”.

Regarding `C[C@@H]1C[C@H]2[C@@H]3CCC4=CC(=O)C=C[C@]4(C)[C@@]3(F)[C@@H](O)C[C@]2(C)[C@@]1(O)C(=O)COP(=O)([O-])[O-].[Na+].[Na+]` [dexamethasone, dexamethasone 21-phosphate disodium salt], the “efficacy in air pouch, Fpr2^−/− mice” value in assay [2] (Fpr2^−/− mice, dexamethasone 0.5 mg/kg i.v. −1 h, IL-1β 20 ng) is reported as “reduced efficacy”. Besides, in [2] (WT mice, dexamethasone 0.5 mg/kg i.v. −1 h, IL-1β 20 ng), the “Gr1^+ cell infiltrate into air pouch, WT” value was “significantly reduced”.

Consider WKYMVm [W-peptide], for which the “ligand activity / affinity at Fpr2” value in the assay with Fpr2 [3] (high-affinity ligand, ref [30]) is recorded as “high-affinity ligand for Fpr2”. Moreover, in assay [1], the “ERK phosphorylation, Fpr2^−/− Mϕs” value is listed as “absent” and the “ERK phosphorylation, WT Mϕs” value is “concentration-dependent rapid phosphorylation of ERK”. The “binding sites revealed by Scatchard plot” value in the assay with Fpr2 [4] was “both high- and low-affinity binding sites”.

On to formyl-Met-Leu-Phe [fMLP], for which the “concentration for optimal Mϕ chemotaxis” value in the assay with Mϕs (WT and Fpr2^−/−) (mean of three experiments in quadruplicate) was determined as 1 µM. Also, the “Mϕ chemotaxis, Fpr2^−/− compared with WT” value with Mϕs (WT and Fpr2^−/−) was “attenuated significantly”.

B1: SAA: serum amyloid A, purchased from PeproTech (protein, UniProt P0DJI8 19-122, looked up)
Serum amyloid A-1 protein: RSFFSFLGEAFDGARDMWRAYSDMREANYIGSDKYFHARGNYDAAKRGPGGAWAAEVITDARENIQRFFGHGAEDSLADQAANEWGRSGKDPNHFRPAGLPEKY
With B1, the “activation of Fpr2” value in the assay with Fpr2 [3] (ref [22]) is reported as “known to be activated”. In addition, the “ERK phosphorylation, Fpr2^−/− Mϕs” value in [1] is listed as “unchanged; also recorded: retained; also recorded: not diminished”. Moreover, in the assay on Mϕs (WT and Fpr2^−/−), the “Mϕ chemotaxis, Fpr2^−/− compared with WT” value is listed as “absent”. In the assay on Mϕs (WT and Fpr2^−/−) (WT Mϕs), the “Mϕ chemotaxis, WT” value is “promoted consistently”. In assay [2] (Fpr2^−/− mice, i.v., air pouch), the “effect” value is “did not share this response”. Besides, the “increase in number of cells recruited by IL-1β over control” value in assay [2] (WT mice, i.v., air pouch, control values of 3.0 ± 0.4 × 10^6 per cavity) amounted to 1.5 fold.

B2: hrAnxA1: GST-tagged human recombinant annexin A1, produced in Escherichia coli (protein, UniProt P04083 2-346, looked up)
Annexin A1: AMVSEFLKQAWFIENEEQEYVQTVKSSKGGPGSAVSPYPTFNPSSDVAALHKAIMVKGVDEATIIDILTKRNNAQRQQIKAAYLQETGKPLDETLKKALTGHLEEVVLALLKTPAQFDADELRAAMKGLGTDEDTLIEILASRTNKEIRDINRVYREELKRDLAKDITSDTSGDFRNALLSLAKGDRSEDFGVNEDLADSDARALYEAGERRKGTDVNVFNTILTTRSYPQLRRVFQKYTKYSKHDMNKVLDLELKGDIEKCLTAIVKCATSKPAFFAEKLHQAMKGVGTRHKALIRIMVSRSEIDMNDIKAFYQKMYGISLCQAILDETKGDYEKILVALCGGN
modifications: GST tag
Turning to B2, the “anti-migratory action in fpr1^−/− mice” value in the assay with fpr1^−/− mice was “a high proportion of the anti-migratory action of hrAnxA1 is retained”. In assay [2] (Fpr2^−/− mice, i.v. −10 min, IL-1β 20 ng, NS), the “inhibition of PMN accumulation in air pouch, Fpr2^−/− mice” value was 25–30%. Further, the “inhibition of PMN accumulation in air pouch, dose dependence” value in assay [2] (WT mice, i.v. −10 min, IL-1β 20 ng) was “dose-response inhibition”. Besides, the “reduction of Gr1^+ cell content in peritoneal fluids, Fpr2^−/−” value in assay [5] is −5 ± 12%.
